According to PubChem BioAssay AID493091 (Sanford-Burnham Center for Chemical Genomics, 2011):
Out of some 340,000 compounds screened, about 3,000 (0.88%) were called active. This is one part of a sample in which actives are shown more often than they occur. Unmarked numbers belong to inactive results.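 How the source made its calls: active means inhibition above about 50% at 20 µM (limit read from the data); inactive means the rest.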

Each compound was assayed against Carboxy-terminal domain RNA polymerase II polypeptide A small phosphatase 1 (Homo sapiens) (UniProt Q9GZU7) (assay: inhibition of human SCP1 dephosphorylation activity – biochemical, colorimetric, uHTS, primary screen (AID 493091;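 further: plate controls were DMSO wells with enzyme for no effect and wells lacking enzyme for full effect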)). Settings: Recombinant Scp1, phosphopeptide, malachite green phosphate absorbance; at 20 µM; hits give high values.
Carboxy-terminal domain RNA polymerase II polypeptide A small phosphatase 1 (Homo sapiens), sequence (Q9GZU7 76-261 limits assumed): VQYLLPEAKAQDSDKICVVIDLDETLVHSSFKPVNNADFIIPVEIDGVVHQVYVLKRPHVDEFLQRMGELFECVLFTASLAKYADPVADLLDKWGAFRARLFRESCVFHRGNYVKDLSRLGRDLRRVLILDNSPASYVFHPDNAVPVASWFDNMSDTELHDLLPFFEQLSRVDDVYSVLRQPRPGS
Outline: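 System: SCP-1 catalytic domain; Reagent: Phospho 17-mer peptide substrate; Doses: one concentration, 20 µM, with 1.0% DMSO; Incubation: 45 min room-temperature reaction, 5 min colour, 30 min stabiliser; Signal: Phosphate-binding colour reagent, absorbance read at 630 nm.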
Work on `CC(C)(C)OC(=O)NCCCCCNC(=O)c1[nH]cnc1C(=O)Nc1nccs1` yielded an inhibition of -11.3%. For `N#Cc1ccc(C(=O)Nc2cccc3cccnc23)c(F)c1`, the inhibition was 100% (active). With `CC1CCC(NC(=O)CNC(=O)c2ccc3ccccc3c2)CC1` (centres undefined) the inhibition was -3.85%. `COc1ccc(CNC(=O)COc2cccnc2[N+](=O)[O-])cc1` showed an inhibition of -6.82%. For `COc1ccc(Cl)cc1C=CC=NNC(=O)c1ccncc1`, the inhibition was 54.2% (active). `Cc1nn2c(NCCN(C)C)c3c(nc2c1-c1ccccc1)CCC3` showed an inhibition of -10.7%. For `CSCCC(NS(=O)(=O)c1ccc(C)cc1)C(=O)N(C)CC(=O)Nc1ccccc1Br` (centres undefined), the inhibition was -5.24%. With `COCCOC(=O)C1=C(C)NC(=O)NC1c1cc2c(cc1Br)OCO2` (centres undefined) the inhibition was -6.54%. For `Cc1ccc(CNC(=O)C2CCCN2C(=O)NCc2ccccc2)cc1` (centres undefined), the inhibition was -7.83%. For `CC1CCN(c2ccc(S(=O)(=O)Nc3cc(C(=O)O)cc(C(=O)O)c3)cc2[N+](=O)[O-])CC1`, the inhibition was 54.5% (active). With `O=C(Nc1cccnc1)c1cc2cc(Br)ccc2oc1=O` the inhibition was 101% (active). `Cc1ccc(-n2c(O)c(C=Nc3ccc(S(=O)(=O)Nc4ncccn4)cc3)c3ccccc3c2=O)cc1C` was tested, and the inhibition was -12.6%. Compound `CCN(CC)C(=O)CS(=O)CC(=O)Nc1cc(OCCOC)c(Cl)cc1Cl` (centres undefined) has an inhibition of 1.24%. Work on `Cc1c(-c2nn(C)c(=O)c3ccccc23)oc2ccc(F)cc2c1=O` yielded an inhibition of 3.62%. In the case of `CCN(CC)C(=O)Oc1ccc(OC(=O)N(CC)CC)cc1`, the inhibition was 7.37%. With `NC(=O)C1=C[C@H](c2csc3ccccc23)C[C@H](OCc2ccc(CO)cc2)O1` the inhibition was -0.48%. `CCOc1ccc(N(CC(=O)OC)S(=O)(=O)c2c(C)noc2C)cc1` gave an inhibition of -4.21%. In the case of `O=C1CC2(CCN(C(=O)COc3ccc(F)cc3)CC2)Oc2ccccc21`, the inhibition was 1.25%. In the case of `O=P(O)(CP(=O)(c1ccccc1)c1ccccc1)c1ccccc1`, the inhibition was -4.63%. `Cc1nc([N+](=O)[O-])cn1CC(=O)Nc1ccc2c(c1)OCO2` gave an inhibition of -4.74%. With `Cc1noc(C)c1NC(=O)Nc1ccc2c(c1)C(=O)N([C@H](C)CO)C[C@H](C)[C@@H](CN(C)C(=O)Nc1ccccc1)O2` the inhibition was 35.8%. With `C=C(C)C(=O)Nc1cccc(C2=NOC3(C2)C[C@H](C(N)=O)N(C(=O)C(c2ccccc2)c2ccccc2)C3)c1` (some centres undefined) the inhibition was 70.2% (active). With `O=C(N/N=C/c1ccc(Cl)c(Cl)c1)c1ccc2nc[nH]c2c1` the inhibition was 2.5%. With `CN(c1ccccc1)S(=O)(=O)c1ccc(Cl)c(C(=O)OCC(=O)NCc2ccco2)c1` the inhibition was 81.1% (active). For `COc1ccc(OCC(=O)NNC(=O)C2CCC2)cc1`, the inhibition was 0.44%. Work on `Nc1ncc(CN2CCCC(C(=O)Nc3ccc(-c4ccco4)cc3)C2)cn1` (centres undefined) yielded an inhibition of -3.44%. `O=C1CCC/C=C\C[C@@H](CC(=O)N(CCO)Cc2ccccc2)C(=O)NCCO1` gave an inhibition of -0.23%. Compound `O=C(NCCCc1ccccc1)C1CCC(CNc2c(N3CCCCC3)c(=O)c2=O)CC1` (centres undefined) has an inhibition of -5.39%. In the case of `Cc1c([N+](=O)[O-])c(N)nn1C`, the inhibition was 51% (active). `NNC(=O)C1CC(O)CN1S(=O)(=O)c1ccc(Cl)cc1` (centres undefined) showed an inhibition of -8.23%. For `C#CCOCCOCCOCCNc1nc(N2CCN(C(=O)CCCCCCCCCCNC(=O)[C@H]([C@@H](C)CC)n3cc(CCCCN=C(N)N)nn3)CC2)nc(N2CCN(C(=O)CCCCCCCCCCNC(=O)[C@H](CO)n3cc(CCCSC)nn3)CC2)n1`, the inhibition was 53% (active). With `O=C(C[n+]1cc(Br)cc2ccccc21)c1ccc(F)cc1` the inhibition was -4.19%. With `Cc1c(CCC(=O)O)c(=O)oc2c(C)c(OCc3ccccc3Cl)ccc12` the inhibition was 97.5% (active). In the case of `CC1CCN(c2ccc(C(=O)Nc3nnc(C4CC4)s3)cc2[N+](=O)[O-])CC1`, the inhibition was -0.75%. `O=C(CSc1nnc(N2CCOCC2)n1-c1cccc(F)c1)N1CCN(c2ccccn2)CC1` gave an inhibition of -3.89%. With `Nn1cnnc1N/N=C/c1cc([N+](=O)[O-])c(Cl)cc1Cl` the inhibition was 71.5% (active). `O=C(c1ccccc1)c1ccc(C(=O)N2CCN(c3ccccc3)CC2)cc1` gave an inhibition of 0.99%. `Cn1c2ccccc2c(=O)c2c(=O)n(Cc3ccco3)c(COc3ccccc3)nc21` was tested, and the inhibition was 92.9% (active). Work on `CSCCC(NC(=O)c1ccco1)C(=O)OCC(=O)Nc1ncc(Cl)c(C)c1Cl` (centres undefined) yielded an inhibition of 2.12%. With `COc1ccc(S(=O)(=O)N(C)C[C@@H]2Oc3ccc(NC(=O)Nc4c(C)noc4C)cc3C(=O)N([C@H](C)CO)C[C@@H]2C)cc1` the inhibition was 21.7%. Work on `CCCCOC(=O)c1ccc(N2C(=O)CC(N3CCN(C/C=C/c4ccccc4)CC3)C2=O)cc1` (centres undefined) yielded an inhibition of -2.23%. With `CNS(=O)(=O)c1cccc(C(=O)OCC(=O)N2c3ccccc3NC(=O)C2(C)C)c1` the inhibition was 51% (active). `O=C(COc1ccccc1)Nc1ccc(N2CCN(C(=O)c3cccs3)CC2)cc1` showed an inhibition of -5.15%. `Cc1c(NC(=O)C(C)OC(=O)c2c3c(nc4ccccc24)CCC(C)C3)c(=O)n(-c2ccccc2)n1C` (centres undefined) showed an inhibition of -2.49%. Work on `CCOC(=O)C1(S(=O)(=O)c2ccc(Cl)cc2)CCN(Cc2ccccc2)CC1` yielded an inhibition of -6.96%. `N#Cc1c(-c2cccs2)nc(SCC(=O)c2ccc(Br)cc2)[nH]c1=O` was tested, and the inhibition was 64.9% (active). With `CC1C(=O)N2CCCc3cc(S(=O)(=O)NCc4ccc(F)cc4)cc1c32` (centres undefined) the inhibition was -5.8%. For `Cc1ccc(C(=O)O)cc1-c1ccc(/C=C2\SC(=O)N(CC(=O)Nc3ccc4c(c3)OCO4)C2=O)o1`, the inhibition was 94.1% (active). `C[C@H](CO)N1C[C@H](C)[C@H](CN(C)C(=O)Nc2ccc(C(F)(F)F)cc2)Oc2c(NC(=O)c3ccncc3)cccc2C1=O` was tested, and the inhibition was 88% (active). For `CCCC(C(=O)N1CCOCC1)N1C(=O)C2C3C=CC(C3)C2C1=O` (centres undefined), the inhibition was 1.46%. `CSCCC(NS(=O)(=O)c1ccc(C)cc1)C(=O)N1CCCC1` (centres undefined) showed an inhibition of -0.76%. With `O=C(Cn1cnc([N+](=O)[O-])n1)NCCc1ccccc1` the inhibition was -2.5%. `CC1C(=O)NC(=O)C1c1ccccc1` (centres undefined) gave an inhibition of -3.27%. Work on `CC(=O)Nc1ccc(OCC(O)CN2CCN(c3ccccc3Cl)CC2)cc1` (centres undefined) yielded an inhibition of 0.19%. For `O=C(COC(=O)c1cccs1)NCc1cccs1`, the inhibition was -4.94%. `O=C(CCCOc1ccccc1)NNC(=O)c1ccc(Cl)cc1` gave an inhibition of 0.5%. Work on `CN(CC(=O)Nc1ccc(Cl)cc1)C(=O)CNC(=O)c1ccc2ccccc2c1` yielded an inhibition of -10%. With `CCn1cc(C(=O)NCC(=O)NC(C)(C)CO)c(=O)c2cc3c(cc21)OCO3` the inhibition was -9.05%. Compound `COc1cnn(-c2ccc([N+](=O)[O-])cc2)c(=O)c1Cl` has an inhibition of -3.84%. `Cc1nn(CCOc2ccc(Br)cc2)c(C)c1[N+](=O)[O-]` showed an inhibition of -14.1%. In the case of `CN(C)c1nc2n(c(=O)n1)CCO2`, the inhibition was 1.74%. Compound `C#CCOCCOCCOCCNc1nc(N2CCN(C(=O)Cn3cc(CCO)nn3)CC2)nc(N2CCN(C(=O)Cn3cc(CCCN=C(N)N)nn3)CC2)n1` has an inhibition of 4.14%. `COC(=O)c1cc(S(=O)(=O)Nc2ccc(C)c(F)c2)c[nH]1` gave an inhibition of -3.42%. With `S=C(NCc1ccc2c(c1)OCO2)NCc1ccco1` the inhibition was -10.4%. `Cc1ccc(S(=O)(=O)c2c[nH]c3ccc(Cl)cc3c2=O)cc1` was tested, and the inhibition was 30.5%. With `CC(CC(=O)Nc1ccccc1)n1ccnc1` (centres undefined) the inhibition was -3.02%. `CN(C)CCCN(C(=O)c1ccc(S(=O)(=O)N2CCCCCC2)cc1)c1nc2ccc(Br)cc2s1` gave an inhibition of 11.7%. `Cc1nn2c3cc(N4CCOCC4)ccc3nc2c2ccccc12` was tested, and the inhibition was 7.49%. `O=C(c1ccc(S(=O)(=O)NCc2ccco2)cc1)N1CCN(c2ccccc2)CC1` gave an inhibition of 22.5%. In the case of `CCN(C(=O)COc1ccc(C(=O)c2ccccc2)cc1)c1ccccc1`, the inhibition was -3.83%. `COc1ccc(OC)c(NC(=O)Cc2cccs2)c1` was tested, and the inhibition was 14.5%. For `CCOc1cc(/C=C2\C(=N)N3N=C(C)SC3=NC2=O)ccc1OCCOc1ccccc1`, the inhibition was -5.68%. `O=C(NCCN1C(=O)S/C(=C\c2cccnc2)C1=O)c1cccc(OC(F)F)c1` was tested, and the inhibition was -7.82%. `COc1ccccc1N(C)C(=O)c1cc(S(=O)(=O)N2CCc3ccccc32)cn1C` gave an inhibition of -4.84%. In the case of `COc1ccc(S(=O)(=O)N2CCN(CC(=O)N3CCOCC3)CC2)cc1OC`, the inhibition was -0.04%. `CN(CC(=O)Nc1ccc(F)c(F)c1F)C(=O)Cn1cnc2c1c(=O)n(C)c(=O)n2C` showed an inhibition of -3.89%. For `CC(C)(C)OC(=O)C1=C(CO)CS[C@@H]2[C@H](NC(=O)Cc3ccccc3)C(=O)N12`, the inhibition was 1.29%. `O=C(CSc1nc2ccccc2c(=O)[nH]1)Nc1nc(-c2ccc(Br)cc2)cs1` was tested, and the inhibition was 3.75%. In the case of `COc1ccc2oc(=N)c(C(=O)Nc3ccc(Br)cc3)cc2c1`, the inhibition was 2.27%. In the case of `COCCNC(=S)N1CCN(C)CC1`, the inhibition was -7.43%. `NC(=O)c1nsc(C(=O)N(CCCN2CCOCC2)C(C(=O)NC2CCCCC2)c2ccc(Cl)cc2)c1N` (centres undefined) was tested, and the inhibition was -5.84%. For `COC(=O)c1ccc(S(=O)(=O)c2ccc(C(=O)OC)s2)s1`, the inhibition was -2.05%. In the case of `CCN(CC)c1ccc([N+](=O)[O-])cc1C(=O)O`, the inhibition was -4.84%. With `CCOC(=O)c1cnc(SCC(=O)NCc2ccco2)nc1N` the inhibition was -2.2%. Work on `CC(C)CNC(=O)COC(=O)/C=C/c1ccco1` yielded an inhibition of 22.6%. With `CC1=NN(C(=O)CCc2ccccc2O)C(O)(C(F)(F)F)C1` (centres undefined) the inhibition was 63% (active). Compound `CCOc1cc2[nH]c(=S)n(CCCN3CCCC3=O)c(=O)c2cc1OCC` has an inhibition of -8.04%. `CC/C(=C(/c1ccccc1)c1ccc(OCC[N+](C)(C)C)cc1)c1ccccc1` was tested, and the inhibition was 67.4% (active). `Cc1ccc(S(=O)(=O)Nc2nc(N)n(-c3ccccc3)n2)cc1` showed an inhibition of -3.38%. With `Cc1ccc(C(=O)NNC(=O)c2cc3cc4ccccc4nc3s2)cc1` the inhibition was 83.1% (active). For `Cc1ccc(OCC(=O)NCCCNC(=O)c2cccnc2)cc1C`, the inhibition was 3.67%. Work on `COc1ccc(C(=O)C2CCCN(Cc3cccn3-c3ccccn3)C2)c(C)c1` (centres undefined) yielded an inhibition of -4.92%. `Clc1ccc(Cn2ncc3c(NCc4cccnc4)ncnc32)cc1` showed an inhibition of 2.57%. For `O=C(COC(=O)c1ccccc1)Nc1cccc(S(=O)(=O)N2CCOCC2)c1`, the inhibition was -6.52%.
